Each structure is given as a SMILES string. Activity calls are given as the source filed them. The calls are words filed in the database; no cut-off is given here.

The nature of experiment [1]: Binding affinity to synthetic HTG21 telomere assessed as conversion of preformed hybrid-type G-quadruplex to antiparallel G-quadruplex structure at 5 uM in presence of K+ ions by CD spectroscopy. The procedure, abridged: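 CD on HTG21 at 5 µM strand in 10 mM Tris-HCl pH 7.4 with 100 mM KCl. Sample heated to 95 °C for 5 min, slowly cooled, held at 4 °C overnight. Titrated with 0–5 mol equiv compound. Scans from 230–450 nm at 25 °C, buffer baseline subtracted, at least three scans averaged.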

A short description of experiment [2]: Inhibition of amplification of synthetic HTG21 telomere assessed as G-quadruplex stabilization by PCR. Summed up:
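PCR stop assay with HTG21 and its partial complementary oligonucleotide (10 pmol each), 0.16 mM dNTP, 2.5 U Taq and test compound. Program: 94 °C for 3 min, then 30 cycles of 94/58/72 °C for 30 s each. Products run on 15% native PAGE and silver stained. IC50 taken from band optical density as 50% inhibition of PCR.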

A short description of experiment [3]: Binding affinity to synthetic HTG21 telomere assessed as change in G-qudraplex DNA melting temperature at 1 uM by FRET method.
Experiment [4] addresses Telomerase reverse transcriptase (Homo sapiens, UniProt O14746). The experiment can be described thus: Inhibition of telomerase in human MCF7 cells by cell-free telomerase repeat amplification protocol assay. Summed up:
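Modified TRAP using 100 ng of MCF-7 extract in 20 mM Tris-HCl pH 8.0 with 63 mM KCl, 1.5 mM MgCl2, 1 mM EGTA, 50 µM dNTPs, primers TSG4/TS/CXext/NT and a TSNT internal control. Compound or water added, 30 min elongation at 30 °C, then 30 PCR cycles. Read-out by 10% native PAGE with silver stain; TelIC50 from band optical density.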

Experiment [5] in a line: Binding affinity to synthetic HTG21 telomere by competition dialysis method. The procedure, abridged: (§1)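 Competition dialysis, Tris-HCl 10 mM pH 7.4 with 100 mM NaCl. Each nucleic acid (0.5 mL, 45 µM monomeric unit) in a 1000 MWCO dialysis unit, all dialyzed together against a common ligand solution for 24 h at room temperature. DNA samples brought to 1% SDS. Total ligand in each tube and free ligand in dialysate read by absorbance (425 or 415 nm). Bound = total − free.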

Experiment [6] in a line: Binding affinity to synthetic Pu27 oligonucleotide by competition dialysis method. The procedure, abridged:
as §1

Experiment [7] can be described thus: Binding affinity to synthetic HT7 oligonucleotide by competition dialysis method. The procedure, abridged:
as §1

Experiment [8] in a line: Binding affinity to synthetic [d(T2AG3)] oligonucleotide by NMR spectroscopy. The procedure, abridged: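 1H NMR titration at 25 °C of HPLC-purified d(T2AG3) at 0.5 mM in 90% H2O/10% D2O with 150 mM KCl and 25 mM potassium phosphate pH 7.0. Watergate water suppression; imino proton shifts monitored.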
Experiment [9] can be described thus: Binding affinity to synthetic [d(T2AG3)] oligonucleotide assessed as increase in DNA melting temperature by NMR spectroscopy. Summed up:
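1H NMR thermal denaturation of d(T2AG3) at 0.5 mM in 90% H2O/10% D2O with 150 mM KCl and 25 mM potassium phosphate pH 7.0. Spectra recorded every 5 °C from 25–90 °C after 15 min equilibration at each step, Watergate water suppression.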

For experiment [10], the system named is HL-60. The experiment can be described thus: Decrease in telomere length in human HL60 cells at 0.06 uM after 16 days by telomeric restriction fragment length assay. Format: functional, cell-based. Summed up: (§2)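 Cells were reseeded every 4 days with continuous compound or 0.1% DMSO for 16 days. Genomic DNA was cut with HinfI/RsaI and run on 0.8% agarose. It was then Southern blotted and probed with a DIG-labelled telomeric repeat probe, detected by anti-DIG alkaline phosphatase chemiluminescence to give TRF length.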

The subject of experiment [11] is HL-60. The experiment can be described thus: Decrease in telomere length in human HL60 cells at 0.03 uM after 16 days by telomeric restriction fragment length assay. The class given is functional, cell-based. Summed up: as §2
Experiment [12] deals with CA46. The experiment is described as follows: Decrease in telomere length in human CA46 cells at 0.06 uM after 16 days by telomeric restriction fragment length assay. The class given is functional, cell-based. Summed up:
as §2

The subject of experiment [13] is HL-60. The experiment is described as follows: Cytotoxicity against human HL60 cell after 48 hrs by MTT assay. Format: functional, cell-based. To be noted: HL-60, 48 h. Summed up: (§3)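 MTT assay: cells seeded at 1.0 × 10^3 per well in RPMI-1640 with 10% FBS and exposed to a range of ligand concentrations for 48 h at 37 °C, 5% CO2. MTT added for 4 h, formazan dissolved in DMSO, OD read at 570 nm. Each dose run in triplicate; IC50 from mean OD versus concentration curves.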

The test system of experiment [14] is CA46. The experiment is described as follows: Cytotoxicity against human CA46 cell after 48 hrs by MTT assay. Format: functional, cell-based. The conditions noted are these: CA46, 48 h. Summed up:
as §3

The test system of experiment [15] is HL-60. The experiment can be described thus: Growth inhibition in human HL60 cells at 0.06 uM after 12 days. Format: functional, cell-based. Summed up:
(§4)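 Long-term culture: 1.0 × 10^5 cells per flask with ligand at 0.03 or 0.06 µM, or 0.1% DMSO. Every 4 days cells were counted and reseeded at 1.0 × 10^5 with fresh treatment, for 16 days. Each point done three times.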

In experiment [16] the test system is HL-60. The experiment can be described thus: Growth inhibition in human HL60 cells assessed as increase in population doubling time at 0.03 uM. Format: functional, cell-based. The procedure, abridged: as §4
Experiment [17] relates to CA46. The experiment is described as follows: Growth inhibition in human CA46 cells at 0.06 uM after 12 days. Format: functional, cell-based. Summed up: as §4
Experiment [18] relates to CA46. The experiment is described as follows: Growth inhibition in human CA46 cells assessed as increase in population doubling time at 0.03 uM. The class given is functional, cell-based. The procedure, abridged:
as §4

Experiment [19] has as its system HL-60. The experiment can be described thus: Induction of senescence in human HL60 cells at 0.06 uM administered continuously for 16 days by senescence-associated beta-galactosidase assay. Format: functional, cell-based. The procedure, abridged:
(§5)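 Cells were treated continuously with 0.06 µM ligand or 0.1% DMSO for 16 days. They were fixed in 2% formaldehyde/0.2% glutaraldehyde for 15 min at room temperature, washed in PBS, and stained overnight at 37 °C with 1 mg/mL X-Gal stain solution.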

Experiment [20] concerns CA46. The experiment is described as follows: Induction of senescence in human CA46 cells at 0.06 uM administered continuously for 16 days by senescence-associated beta-galactosidase assay. Format: functional, cell-based. Summed up: as §5

Sequence of Telomerase reverse transcriptase (O14746 whole entry): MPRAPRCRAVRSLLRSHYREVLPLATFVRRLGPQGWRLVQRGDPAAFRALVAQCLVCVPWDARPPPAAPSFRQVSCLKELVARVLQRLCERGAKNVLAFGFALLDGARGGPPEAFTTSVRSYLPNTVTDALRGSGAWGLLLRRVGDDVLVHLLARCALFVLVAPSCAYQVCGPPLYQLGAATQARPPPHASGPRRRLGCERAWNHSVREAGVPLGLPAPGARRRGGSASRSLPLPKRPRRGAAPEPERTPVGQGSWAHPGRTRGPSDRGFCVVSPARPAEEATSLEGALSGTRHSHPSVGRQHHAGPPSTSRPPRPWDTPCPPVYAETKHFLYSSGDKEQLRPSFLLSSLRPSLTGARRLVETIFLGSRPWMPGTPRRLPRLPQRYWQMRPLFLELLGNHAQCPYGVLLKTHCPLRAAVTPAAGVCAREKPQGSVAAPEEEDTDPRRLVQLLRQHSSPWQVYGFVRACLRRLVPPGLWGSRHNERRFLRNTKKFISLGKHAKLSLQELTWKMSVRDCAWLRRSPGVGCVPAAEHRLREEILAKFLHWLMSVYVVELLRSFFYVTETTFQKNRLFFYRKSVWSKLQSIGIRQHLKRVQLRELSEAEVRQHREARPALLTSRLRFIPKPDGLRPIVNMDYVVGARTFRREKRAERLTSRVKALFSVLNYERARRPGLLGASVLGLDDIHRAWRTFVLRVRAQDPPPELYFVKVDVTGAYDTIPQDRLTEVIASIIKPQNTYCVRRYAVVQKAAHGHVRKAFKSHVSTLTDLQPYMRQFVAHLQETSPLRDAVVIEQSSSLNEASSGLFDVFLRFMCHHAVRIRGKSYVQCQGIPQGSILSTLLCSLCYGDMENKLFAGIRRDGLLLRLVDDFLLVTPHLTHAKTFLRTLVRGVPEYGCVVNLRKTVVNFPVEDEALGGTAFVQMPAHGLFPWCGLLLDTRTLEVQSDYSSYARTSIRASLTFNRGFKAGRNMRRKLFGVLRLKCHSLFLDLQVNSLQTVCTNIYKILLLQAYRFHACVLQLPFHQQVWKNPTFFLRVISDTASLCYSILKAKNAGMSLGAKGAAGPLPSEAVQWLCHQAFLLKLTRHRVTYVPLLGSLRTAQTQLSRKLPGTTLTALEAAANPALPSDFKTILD

As to `CCN(CC)CCCNc1c2ccccc2[n+](C)c2c1oc1ccccc12`, the result in experiment [1] was Active. Besides, the IC50 in experiment [2] is 5.7 µM. Also, the ΔTm in experiment [3] was determined as 15 °C.
In the case of `CCN(CC)CCCNc1c2ccccc2[n+](C)c2c1[nH]c1ccccc12`, the result in experiment [1] was Active. Besides, the IC50 in [2] was determined as 5.1 µM; in [4], 0.16 µM. Further, the ΔTm in experiment [3] amounted to 19 °C.
As to `CN(C)CCNc1c2ccccc2[n+](C)c2c1[nH]c1c(F)cc(F)cc12`, the result in experiment [1] was Active. The IC50 in experiment [2] is greater than 20 µM. In experiment [3], the ΔTm stood at 11 °C.
Consider `CN(C)CCNc1c2ccccc2[n+](C)c2c1oc1ccccc12`, for which, in experiment [1], the outcome was Active. Besides, the IC50 in experiment [2] was found to be 11.5 µM. In addition, in experiment [3], the shift in melting temperature (ΔTm) worked out at 11 °C.
In the same order, the values of `C[n+]1c2ccccc2c(NCCCN2CCOCC2)c2[nH]c3ccccc3c21` are “Active”, greater than 20 µM and 12 °C.
On to `CN(C)CCCNc1c2ccccc2[n+](C)c2c1[nH]c1c(F)cc(F)cc12`, for which, in experiment [1], the outcome was Active. Moreover, the IC50 in experiment [2] was found to be 9 µM; in experiment [4], 0.4 µM. Also, in experiment [3], the ΔTm turned out to be 15 °C.
As to `CN(C)CCCNc1c2ccccc2nc2c1[nH]c1ccccc12`, the IC50 is greater than 20 µM in experiment [2] and 0.63 µM in [4]. Besides, the ΔTm in experiment [3] is 9 °C.
With `CCN(CC)CCNc1c2ccccc2[n+](C)c2c1[nH]c1ccc(F)cc12`, the result in experiment [1] was Active. The IC50 in experiment [2] was 18 µM. The ΔTm in experiment [3] was determined as 12 °C.
In the case of `CN(C)CCCNc1c2ccccc2[n+](C)c2c1oc1ccccc12`, the outcome in experiment [1] was Active. Moreover, the IC50 in [2] came out at 6.1 µM; in experiment [4] it was 0.37 µM. The ΔTm in experiment [3] is 14 °C.
Consider `CCN(CC)CCNc1c2ccccc2[n+](C)c2c1[nH]c1c(F)cc(F)cc12`, for which the outcome in experiment [1] was Active. For the same molecule, the IC50 in [2] is 15 µM. Moreover, the ΔTm in experiment [3] was found to be 11 °C.
The matching figures for `CN(C)CCNc1c2ccccc2[n+](C)c2c1[nH]c1ccc(F)cc12`: “Active”, 13 µM and 14 °C.
Take `C[n+]1c2ccccc2c(NCCO)c2oc3ccccc3c21`: the result in experiment [1] was Active. Also, the half-inhibitory concentration (IC50) in experiment [2] is greater than 20 µM. In [3], the ΔTm turned out to be 4 °C.
In the same order, the values of `C[n+]1c2ccccc2c(NCCN2CCOCC2)c2oc3ccccc3c21` are “Active”, greater than 20 µM and 9 °C.
For `CN(C)CCCNc1c2ccccc2[n+](C)c2c1[nH]c1ccccc12`, the outcome in [1], in [5], in experiment [6] and in experiment [7] was Active. The IC50 in experiment [2] came out at 4.5 µM; in [4] it was 0.22 µM. For the same molecule, the ΔTm in [3] stood at 17 °C.
With `C[n+]1c2ccccc2c(NCCO)c2[nH]c3ccccc3c21`, the outcome in [1] was Active. The 50% inhibitory concentration (IC50) in experiment [2] was greater than 20 µM. Besides, the ΔTm in experiment [3] was found to be 5 °C.
On to `C[n+]1c2ccccc2c(NCCCO)c2oc3ccccc3c21`, for which, in experiment [1], the result was Active. Moreover, in [2], the IC50 was greater than 20 µM. For the same molecule, the ΔTm in [3] was found to be 10 °C.
In the same order, the values of `C[n+]1c2ccccc2c(NCCCO)c2[nH]c3ccccc3c21` are “Active”, greater than 20 µM and 7 °C.
The matching figures for `C[n+]1c2ccccc2c(NCCCN2CCOCC2)c2oc3ccccc3c21`: “Active”, 18 µM and 13 °C.
On to `CN(C)CCCNc1c2ccccc2[n+](C)c2c1[nH]c1ccc(F)cc12`, for which the result in experiment [1], in [8], in [10], in [11], in experiment [12] and in experiment [15] was Active. The outcome in experiment [16], in [17], in [18], in experiment [19] and in [20] was Active. In addition, the IC50 came out at 8 µM in experiment [2], 0.31 µM in experiment [4], 1.21 µM in experiment [13] and 1.36 µM in experiment [14]. Further, the results for the ΔTm in experiment [9] and in experiment [3] were 25 °C and 14 °C, respectively.
Regarding `CN(C)CCNc1c2ccccc2[n+](C)c2c1[nH]c1ccccc12`, the outcome in [1] was Active. In addition, the IC50 in experiment [2] came out at 10.3 µM. Besides, in experiment [3], the ΔTm came to 13 °C.
The matching figures for `CCN(CC)CCNc1c2ccccc2[n+](C)c2c1oc1ccccc12`: “Active”, 13 µM and 12 °C.
Turning to `CCN(CC)CCCNc1c2ccccc2[n+](C)c2c1[nH]c1c(F)cc(F)cc12`, the result in experiment [1] was Active. The IC50 was 5.5 µM in [2] and 0.27 µM in [4]. In addition, the ΔTm in experiment [3] came to 15 °C.
Regarding `CCN(CC)CCNc1c2ccccc2[n+](C)c2c1[nH]c1ccccc12`, the outcome in experiment [1] was Active. For the same molecule, the IC50 in experiment [2] is 12 µM. For the same molecule, the ΔTm in experiment [3] is 12 °C.
On to `CCN(CC)CCCNc1c2ccccc2[n+](C)c2c1[nH]c1ccc(F)cc12`, for which, in experiment [1], the outcome was Active. Moreover, the values for the IC50 in [2] and in experiment [4] were 5 µM and 0.2 µM, respectively. Also, the ΔTm in [3] amounted to 18 °C.
In the case of `C[n+]1c2ccccc2c(NCCN2CCOCC2)c2[nH]c3ccccc3c21`, in experiment [1], the outcome was Active. Also, the IC50 in experiment [2] is greater than 20 µM. Moreover, the ΔTm in [3] came to 10 °C.

Source of the values: ChEMBL document CHEMBL1140172, “5-N-methylated quindoline derivatives as telomeric g-quadruplex stabilizing ligands: effects of 5-N positive charge on quadruplex binding affinity and cell proliferation” (J Med Chem, 2008).
